Active and inactive are the calls of the source.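 Rule for the calls: active = mean IC50 below 20 µM in the confirmatory beta-arrestin antagonist test; inactive = the rest.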
These compounds were tested against Apelin receptor (Homo sapiens) (UniProt P35414) (assay: blockers of apelin-13-driven APJ signaling – cell-based, CHO-K1 AGTRL-1, PathHunter luminescence, set 5, SAR follow-up (AID 504436)). Settings: CHO-K1 APJ beta-arrestin PathHunter, antagonist.
Summary of the method: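 test system = CHO-K1 cells with ProLink-tagged APJ and EA-fused beta-arrestin | schedule = overnight seeding, 90-min dark 25 °C compound-agonist exposure, 60-min detection | doses = test compounds as a dose-response series | reagent = Apelin-13 agonist at 10 nM final, added with compounds | measured by = enzyme-fragment complementation luminescence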

Apelin receptor (Homo sapiens), sequence (P35414 whole entry, looked up, the tested form may be a part): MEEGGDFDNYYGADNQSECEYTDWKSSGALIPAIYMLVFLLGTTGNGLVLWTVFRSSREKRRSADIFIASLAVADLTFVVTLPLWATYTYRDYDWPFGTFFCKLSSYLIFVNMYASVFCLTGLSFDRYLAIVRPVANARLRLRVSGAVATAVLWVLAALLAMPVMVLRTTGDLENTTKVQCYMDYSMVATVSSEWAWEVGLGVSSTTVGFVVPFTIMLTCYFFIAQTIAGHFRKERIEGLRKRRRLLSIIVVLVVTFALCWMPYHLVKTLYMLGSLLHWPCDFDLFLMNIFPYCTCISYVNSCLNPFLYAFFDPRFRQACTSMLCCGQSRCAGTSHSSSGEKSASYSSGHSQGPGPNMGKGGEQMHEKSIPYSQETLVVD

| SMILES | IC50 |
| --- | --- |
| Cc1cc(C)nc(SCc2cc(=O)c(OC(=O)c3ccc(-c4nccs4)cc3)co2)n1 | > 79 µM (inactive) |
| O=C(Oc1coc(CN2CCOCC2)cc1=O)c1ccc([N+](=O)[O-])cc1 | 16.4 µM |
| Cc1ccnc(SCc2cc(=O)c(NC(=O)c3ccc([N+](=O)[O-])cc3)co2)n1 | > 79 µM (inactive) |
| O=C(Oc1coc(CN2CCOCC2)cc1=O)c1ccccc1 | > 79 µM (inactive) |

Continued, values first:

| IC50 | SMILES |
| --- | --- |
| inactive | O=C(Oc1coc(CSc2ccc(OC(F)(F)F)cc2)cc1=O)c1ccc(Cl)c([N+](=O)[O-])c1 |
| 8.27 µM | COc1ccc(SCc2cc(=O)c(OC(=O)c3ccc(Cl)c([N+](=O)[O-])c3)co2)cc1 |
| 12.8 µM | Cc1ccc(SCc2cc(=O)c(OC(=O)c3ccc(Cl)c([N+](=O)[O-])c3)co2)cc1 |
| 4.53 µM | O=C(Oc1coc(CSc2ccc(Cl)cc2)cc1=O)c1ccc(Cl)c([N+](=O)[O-])c1 |
